ChEMBL document CHEMBL1153833, “Effect of dosing and dosing frequency on the efficacy of ceftizoxime and the emergence of ceftizoxime resistance during the early development of murine abscesses caused by Bacteroides fragilis and Enterobacter cloacae mixed infection” (Antimicrob Agents Chemother, 2007)
In brackets after ≈: the same amount, converted by molar mass. Activity calls are given as the source filed them.

Key:
Enterobacter cloacae [1] = assay: Antimicrobial activity against Enterobacter cloacae isolate 22491 infected BALB/c mouse mixed infection abscesses model co-infected with Bacteroides fragilis ATCC 23745 assessed as reduction in bacterial load per abscess at 1536 mg/kg/day administered every 8 hrs; format: functional
In short: (§1)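 Female BALB/c mice (12-18 wk) injected s.c. on both flanks with 10^7 CFU each of B. fragilis and E. cloacae plus 4 mg autoclaved cecal contents. CZX was given s.c. from 30 min before inoculation for 24 h, two mice per group. Abscesses were homogenized in PBS and plated in duplicate: E. cloacae on EM agar (aerobic, 24 h), B. fragilis on WC agar with gentamicin (anaerobic, 48 h). Result is mean log10 CFU/abscess of four abscesses ± SEM versus untreated; threshold 1.7 log10.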

Enterobacter cloacae [2] = assay: Antimicrobial activity against Enterobacter cloacae isolate 22491 infected BALB/c mouse mixed infection abscesses model co-infected with Bacteroides fragilis ATCC 23745 assessed as increase in resistant bacterial count per abscess at 96 mg/kg/day administered every 2 hrs; format: functional
In short: (§2)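 Mixed subcutaneous flank abscesses in female SPF BALB/c mice (10^7 CFU of each strain plus 4 mg autoclaved cecal contents). Drug given subcutaneously, starting 30 min before inoculation, for 24 h. Abscesses homogenized in PBS. Resistant E. cloacae counted on WC agar with 16x MIC (48 h aerobic, 37°C) and total counts on drug-free EM agar. Groups of two mice.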

Mus musculus [3] = assay: Unbound Cmax (fCmax) in Bacteroides fragilis ATCC 23745 and Enterobacter cloacae isolate 22491-infected BALB/c mouse mixed infection abscesses model at 100 mg/kg administered as single dose; format: ADME, organism-based; parameters: dose 100 mg/kg; conditions: in vivo
In short: (§3)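 Single s.c. dose of 100 mg/kg CZX in groups of three infected mice, 4 days after inoculation. Orbital blood taken at 10-360 min. Serum CZX measured in duplicate by agar diffusion bioassay against E. coli strain 62. One-compartment open model; unbound values assume 13% serum protein binding.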

Bacteroides fragilis [4] = assay: Antimicrobial activity against Bacteroides fragilis ATCC 23745 infected BALB/c mouse mixed infection abscesses model co-infected with Enterobacter cloacae isolate 22491 assessed as inhibition of emergence of resistance mutation; format: functional, organism-based
In short: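 Female SPF BALB/c mice (12–18 weeks, 20–25 g) injected subcutaneously on both flanks with 10^7 CFU B. fragilis, 10^7 CFU E. cloacae and 4 mg ACC. Drug given subcutaneously at 6–1,536 mg/kg/day, q2h–q8h, beginning 30 min before inoculation, for 24 h. B. fragilis mutants counted on WC agar with 16x MIC plus 100 mg/liter gentamicin, 72 h anaerobic, 37°C.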

[5] = Half life in Bacteroides fragilis ATCC 23745 and Enterobacter cloacae isolate 22491-infected BALB/c mouse mixed infection abscesses model at 100 mg/kg administered as 36 doses every 2 hrs; format: ADME, organism-based; parameters: dose 100 mg/kg; conditions: in vivo
In short: (§4)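 Infected mice received 36 doses of 100 mg/kg CZX q2h. Serum CZX measured in duplicate by agar diffusion bioassay against E. coli strain 62. One-compartment open model; unbound values assume 13% protein binding in mouse serum.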

Enterobacter cloacae [6] = assay: Antimicrobial activity against Enterobacter cloacae isolate 22491 infected BALB/c mouse mixed infection abscesses model co-infected with Bacteroides fragilis ATCC 23745 assessed as bacterial killing at 96 mg/kg/day administered every 4 hrs; format: functional, organism-based; in short: as §1
Enterobacter cloacae [7] = assay: Antimicrobial activity against Enterobacter cloacae isolate 22491 infected BALB/c mouse mixed infection abscesses model co-infected with Bacteroides fragilis ATCC 23745 assessed as increase in resistant bacterial count per abscess at 6 mg/kg/day administered every 2 hrs; format: functional; in short: as §2
Mus musculus [8] = assay: Unbound Cmax (fCmax) in Bacteroides fragilis ATCC 23745 and Enterobacter cloacae isolate 22491-infected BALB/c mouse mixed infection abscesses model at 100 mg/kg administered as 36 doses every 2 hrs; format: ADME, organism-based; parameters: dose 100 mg/kg; conditions: in vivo; in short: as §4
Bacteroides fragilis [9] = assay: Antimicrobial activity against Bacteroides fragilis ATCC 23745 infected BALB/c mouse mixed infection abscesses model co-infected with Enterobacter cloacae isolate 22491 assessed as bacterial killing at 24 mg/kg/day administered every 4 hrs; format: functional, organism-based; in short: as §1
Enterobacter cloacae [10] = assay: Antimicrobial activity against Enterobacter cloacae isolate 22491; format: functional
Enterobacter cloacae [11] = assay: Antimicrobial activity against Enterobacter cloacae isolate 22491 assessed as mutation prevention concentration; format: functional
In short: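 Overnight culture concentrated to 10^10 CFU/ml by centrifugation. 1 ml spread over five agar plates containing drug, first at twofold dilutions, then at linear increments. Plates read after 18 h at 37°C. MPC taken as the lowest concentration giving no colonies from 10^10 bacteria. Colonies from the highest concentration were subcultured drug-free to check mutant stability.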

Enterobacter cloacae [12] = assay: Antimicrobial activity against Enterobacter cloacae isolate 22491 infected BALB/c mouse mixed infection abscesses model co-infected with Bacteroides fragilis ATCC 23745 assessed as increase in resistant bacterial count per abscess at 96 mg/kg/day administered every 4 hrs; format: functional; in short: as §2
Bacteroides fragilis [13] = assay: Antimicrobial activity against Bacteroides fragilis ATCC 23745; format: functional
Enterobacter cloacae [14] = assay: Antimicrobial activity against Enterobacter cloacae isolate 22491 infected BALB/c mouse mixed infection abscesses model co-infected with Bacteroides fragilis ATCC 23745 assessed as increase in resistant bacterial count per abscess at 6 mg/kg/day administered every 4 hrs; format: functional; in short: as §2
Enterobacter cloacae [15] = assay: Antimicrobial activity against Enterobacter cloacae isolate 22491 infected BALB/c mouse mixed infection abscesses model co-infected with Bacteroides fragilis ATCC 23745 assessed as bacterial killing at 24 mg/kg/day administered every 4 hrs; format: functional, organism-based; in short: as §1
Bacteroides fragilis [16] = assay: Antimicrobial activity against Bacteroides fragilis ATCC 23745 infected BALB/c mouse mixed infection abscesses model co-infected with Enterobacter cloacae isolate 22491 assessed as reduction in bacterial load per abscess at 1536 mg/kg/day administered every 8 hrs; format: functional; in short: as §1
Bacteroides fragilis [17] = assay: Antimicrobial activity against Bacteroides fragilis ATCC 23745 infected BALB/c mouse mixed infection abscesses model co-infected with Enterobacter cloacae isolate 22491 assessed as bacterial killing at 6 mg/kg/day administered every 2 hrs; format: functional, organism-based; in short: as §1
Enterobacter cloacae [18] = assay: Antimicrobial activity against Enterobacter cloacae isolate 22491 infected BALB/c mouse mixed infection abscesses model co-infected with Bacteroides fragilis ATCC 23745 assessed as increase in resistant bacterial count per abscess at 24 mg/kg/day administered every 2 hrs; format: functional; in short: as §2
Bacteroides fragilis [19] = assay: Antimicrobial activity against Bacteroides fragilis ATCC 23745 infected BALB/c mouse mixed infection abscesses model co-infected with Enterobacter cloacae isolate 22491 assessed as reduction in bacterial load per abscess at 384 mg/kg/day administered every 8 hrs; format: functional; in short: as §1
[20] = Ratio of fAUC to MIC in Enterobacter cloacae isolate 22491 infected BALB/c mouse mixed infection abscesses model co-infected with Bacteroides fragilis ATCC 23745; format: functional
[21] = fT>MIC in Enterobacter cloacae isolate 22491-infected BALB/c mouse at 100 mg/kg; format: functional
[22] = Half life in Bacteroides fragilis ATCC 23745 and Enterobacter cloacae isolate 22491-infected BALB/c mouse mixed infection abscesses model at 100 mg/kg administered as single dose; format: ADME, organism-based; parameters: dose 100 mg/kg; conditions: in vivo; in short: as §3
Enterobacter cloacae [23] = assay: Antimicrobial activity against Enterobacter cloacae isolate 22491 infected BALB/c mouse mixed infection abscesses model co-infected with Bacteroides fragilis ATCC 23745 assessed as reduction in bacterial load per abscess at 384 mg/kg/day administered every 8 hrs; format: functional; in short: as §1
Enterobacter cloacae [24] = assay: Antimicrobial activity against Enterobacter cloacae isolate 22491 infected BALB/c mouse mixed infection abscesses model co-infected with Bacteroides fragilis ATCC 23745 assessed as increase in resistant bacterial count per abscess at 24 mg/kg/day administered every 4 hrs; format: functional; in short: as §2
Bacteroides fragilis [25] = assay: Antimicrobial activity against Bacteroides fragilis ATCC 23745 infected BALB/c mouse mixed infection abscesses model co-infected with Enterobacter cloacae isolate 22491 assessed as bacterial killing at 96 mg/kg/day administered every 4 hrs; format: functional, organism-based; in short: as §1
Enterobacter cloacae [26] = assay: Antimicrobial activity against Enterobacter cloacae isolate 22491 infected BALB/c mouse mixed infection abscesses model co-infected with Bacteroides fragilis ATCC 23745 assessed as bacterial killing at 6 mg/kg/day administered every 2 hrs; format: functional, organism-based; in short: as §1

CO/N=C(\C(=O)N[C@@H]1C(=O)N2C(C(=O)O)=CCS[C@H]12)c1csc(N)n1 [CEFTIZOXIME]
log10cfu (Enterobacter cloacae [1]): >=5
log10cfu (Enterobacter cloacae [2]): 3.8
Cmax_unbound (Mus musculus [3]): 0.6 mg/L
Activity (Bacteroides fragilis [4]): Active
half-life [5]: 13.2 min
Activity (Enterobacter cloacae [6]): inactive
log10cfu (Enterobacter cloacae [7]): 3.8
Cmax_unbound (Mus musculus [8]): 0.6 mg/L
Activity (Bacteroides fragilis [9]): inactive
MIC (Enterobacter cloacae [10]): 0.25 µg/mL (≈ 0.652 µM)
MIC99 (Enterobacter cloacae [10]): 0.125 µg/mL (≈ 0.326 µM)
MPC (Enterobacter cloacae [11]): 384 µg/mL
log10cfu (Enterobacter cloacae [12]): 2
MIC (Bacteroides fragilis [13]): 1 µg/mL (≈ 2.61 µM)
log10cfu (Enterobacter cloacae [14]): 2
Activity (Enterobacter cloacae [15]): inactive
log10cfu (Bacteroides fragilis [16]): >=5
Activity (Bacteroides fragilis [17]): inactive
log10cfu (Enterobacter cloacae [18]): 3.8
log10cfu (Bacteroides fragilis [19]): >=5
Ratio [20]: 1000
T>MIC [21]: 9%
half-life [22]: 13.8 min
log10cfu (Enterobacter cloacae [23]): >=5
log10cfu (Enterobacter cloacae [24]): 2
Activity (Bacteroides fragilis [25]): inactive
Activity (Enterobacter cloacae [26]): inactive
